Compounds with a hit are over-represented: about 0.72% of the library has one in this group of screens.
hIAP activ – increases human intestinal alkaline phosphatase activity; P09923; purified human IAP, CDP-Star luminescence, 30 min; hits give high values; 1 = vehicle-only enzyme, 0 = enzyme-free background; activation factor at 10 µM; 330,000 tested, 0.16% active; AID 2524;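 active means activation factor of the enzyme at least 2-fold when tested at 20 µM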
Target sequence (P09923 whole entry, looked up): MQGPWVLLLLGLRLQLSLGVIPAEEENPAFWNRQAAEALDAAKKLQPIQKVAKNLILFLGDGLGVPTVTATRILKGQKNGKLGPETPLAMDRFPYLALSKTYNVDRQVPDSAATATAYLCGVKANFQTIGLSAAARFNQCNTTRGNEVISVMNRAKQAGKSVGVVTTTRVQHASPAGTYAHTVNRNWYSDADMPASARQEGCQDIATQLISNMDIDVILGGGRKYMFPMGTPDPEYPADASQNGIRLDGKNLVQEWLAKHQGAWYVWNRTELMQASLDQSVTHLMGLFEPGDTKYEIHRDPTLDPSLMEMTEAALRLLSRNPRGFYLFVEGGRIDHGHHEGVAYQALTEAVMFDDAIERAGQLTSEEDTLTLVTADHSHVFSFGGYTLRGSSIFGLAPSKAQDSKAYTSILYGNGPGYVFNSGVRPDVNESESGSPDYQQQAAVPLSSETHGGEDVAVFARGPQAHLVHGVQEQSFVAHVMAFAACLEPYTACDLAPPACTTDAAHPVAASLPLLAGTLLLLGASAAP
bIAP inh – blocks bovine intestinal alkaline phosphatase activity; 190,000 tested, under 10 active; inhibition, % at 20 µM; purified bovine IAP, CDP-star luminescence, 30 min;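 active means over 50% inhibition of intestinal alkaline phosphatase at 20 µM in the single-dose screen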
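Assay system: bovine IAP enzyme; medium: DEA buffer 100 mM, pH 9.8, with MgCl2 1.0 mM, ZnCl2 0.02 mM; doses: 20 µM single dose; incubation: enzyme reaction for 30 min at room temperature; detection: CDP-star luminescence signal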
mIAP activ – mouse IAP activation; muIAP, CDP-Star luminescence, 30 min; hits give high values; 1 = vehicle-only enzyme signal, 0 = enzyme-free wells; AID 2805; activation factor at 10 µM; 330,000 tested, 0.24% active;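 active means activation factor of at least 2 at 20 µM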
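also added = chemiluminescent substrate CDP-Star | test system = mouse IAP enzyme | signal = chemiluminescence readout | compound = DMSO-dissolved test compounds | incubation = 30 min at room temperature | benchmarks = DMSO wells, no-enzyme wells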
bIAP act – increases bovine intestinal alkaline phosphatase activity; purified bovine IAP, CDP-star luminescence, 30 min; hits give high values; fold of DMSO-control signal, blank-subtracted; activation factor at 20 µM; 200,000 tested, 0.17% active; AID 1016;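 active means activation factor of 2 or more at 20 µM, a signal rise over negative controls twice the positive control's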
hIAP inh – human IAP inhibition; 330,000 tested, 0.12% active; P09923; purified IAP, CDP-Star luminescence, 30 min; inhibition, % at 10 µM;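 active means inhibition reaching a set limit with compound at 10 µM in the primary screen, cut at about 35% in these data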
mIAP block – mouse IAP inhibition; purified mouse IAP, CDP-Star luminescence, 30 min; AID 2806; inhibition, % at 10 µM; 330,000 tested, 0.2% active;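 active means inhibition of at least 40% at 10 µM in the primary screen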
hIAP act confirm – human IAP activation confirmation; shares compounds with hIAP activ; purified IAP, CDP-Star luminescence, 30 min; hits give low values; activation (%Activity, negative = activation), % at 8.3 µM; 880 tested, 10% active; AID 434926;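 active means at least twofold enzyme activation in any of six single-dose repeats, which the averaged readout prints as negative percent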
mIAP inh conf – mouse IAP inhibition confirmation; shares compounds with mIAP block; purified mouse IAP, CDP-Star luminescence, 30 min; inhibition, % at 10 µM; 11,000 tested, 4.7% active;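 active means inhibition of at least 40% at 10 µM in either of the two replicates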
Of the large screens only hits and unclear results are named; the others gave an inactive call (follow-up assays come after a bar, where shown).

c1ccc(-n2ncc3cccnc32)cc1	none (no result: bIAP inh, bIAP act)
O=C(NCCCCNC(=O)c1ccccc1F)c1ccccc1F	hIAP inh 37 (no result: bIAP inh, bIAP act) | hIAP act confirm inactive
CC1CCCN(C(=O)C2CCN(S(=O)(=O)c3cccc4nsnc34)CC2)C1 (stereo unspecified)	hIAP inh 48.9 (no result: bIAP inh, bIAP act) | hIAP act confirm inactive
N#Cc1cccc(NC(=O)CSc2sc3c(O)cc(=O)[nH]c3c2C#N)c1	none (no result: bIAP inh, bIAP act)
COc1ccc(CC(NC(C)=O)C(=O)NC2CCN(C(=O)NCc3ccccc3)CC2)cc1 (stereo unspecified)	hIAP inh 35.9 | hIAP act confirm inactive
O=C(COc1ccccc1C(=O)N/N=C\c1ccc(O)c(O)c1)N/N=C/c1ccc(O)c(O)c1	hIAP inh 57.6, mIAP block 72.7 | hIAP act confirm inactive | mIAP inh conf 81.9
CCn1nc(C)c(CN2CCC(C(=O)Nc3cccc(-c4cccc(Cl)c4)c3)CC2)c1C	hIAP activ 8.75, mIAP activ 8.19 (no result: bIAP inh, bIAP act) | hIAP act confirm inactive | mIAP inh conf inactive
COc1cccc(/C=N/Nc2ccc([N+](=O)[O-])cc2)c1O	hIAP inh 37 (no result: bIAP inh, bIAP act) | hIAP act confirm inactive
C[C@H](CO)N1C[C@H](C)[C@@H](CN(C)S(C)(=O)=O)Oc2ccc(N(C)C)cc2C1=O	none (no result: bIAP inh, bIAP act)
O=C(Nc1nccs1)c1nc[nH]c1C(=O)NCc1ccccc1	hIAP activ 2.4 (no result: bIAP inh, bIAP act) | hIAP act confirm inactive
O=C(Nc1ccccc1)Nc1nc(-c2ccccc2)cs1	none (no result: bIAP inh, bIAP act)
O=C(NCCC1CCCCN1S(=O)(=O)c1ccccc1)C(=O)Nc1ccc(F)cc1F (stereo unspecified)	none (no result: bIAP inh, bIAP act)
O=C(COc1ccccc1)NCC(=O)N/N=C/c1ccc(O)cc1O	hIAP activ 2.1 (no result: bIAP inh, bIAP act) | hIAP act confirm inactive
Fc1ccc(-c2csc(NC(=S)Nc3ccccc3)n2)cc1	none (no result: bIAP inh, bIAP act)
O=C(NC(=S)NNC(=O)c1ccccc1O)c1ccc(F)cc1	hIAP activ 2.1 (no result: bIAP inh, bIAP act) | hIAP act confirm inactive
CCOc1ccc(CCNC(=O)c2cc(=O)[nH]c3ccc(S(=O)(=O)N(CC)CC)cc23)cc1OCC	none (no result: bIAP inh, bIAP act)
O=c1ccc(S(=O)(=O)N2CCCC2)cn1Cc1ccc(Cl)cc1Cl	none (no result: bIAP inh, bIAP act)
CCn1ncc(CN2CCC(C(=O)Nc3cccc(-c4cccc(F)c4)c3)CC2)c1C	hIAP activ 4.03, mIAP activ 3.47 (no result: bIAP inh, bIAP act) | hIAP act confirm inactive | mIAP inh conf inactive
O=C(COC(=O)c1cc[n+]([O-])cc1)Nc1ccc([N+](=O)[O-])cc1C(F)(F)F	none (no result: bIAP inh, bIAP act)
COc1cccc(NC(=O)C2CCN(S(=O)(=O)c3ccc4c(c3)CC(C)N4C(C)=O)CC2)c1 (stereo unspecified)	none (no result: bIAP inh, bIAP act)
CCNS(=O)(=O)c1ccc(CCC(=O)N2CCCC2)cc1	hIAP inh 42 (no result: bIAP inh, bIAP act) | hIAP act confirm inactive
COc1ccc(NC(=O)Nc2cccc3c2O[C@H](CN(C)Cc2ccc(-c4ccccc4)cc2)[C@@H](C)CN([C@H](C)CO)C3=O)cc1	none (no result: bIAP inh, bIAP act)
C=CCn1c(O)c(N=Nc2ccccc2O)c2ccccc21	hIAP activ 2.2 (no result: bIAP inh, bIAP act) | hIAP act confirm inactive
CCN1/C(=C/C=C/c2sc3ccccc3[n+]2CC)Sc2ccccc21	hIAP inh 37.4, mIAP block 48.3 (no result: bIAP inh, bIAP act) | hIAP act confirm inactive | mIAP inh conf 50.9
Cc1ccc(NC(=O)C2CC(=O)Nc3nc4ccccc4n32)c(C)c1 (stereo unspecified)	hIAP activ 2.69, mIAP activ 3.53 (no result: bIAP inh, bIAP act) | hIAP act confirm inactive | mIAP inh conf inactive
O=C(CNS(=O)(=O)c1ccc([N+](=O)[O-])cc1)N/N=C\c1ccc(O)cc1	none (no result: bIAP inh, bIAP act)
CN(C(=O)COC(=O)C1COc2ccccc2O1)C1(C#N)CCCCC1 (stereo unspecified)	none (no result: bIAP inh, bIAP act)
C[C@H](CO)N1C[C@H](C)[C@@H](CN(C)S(=O)(=O)c2ccccc2)Oc2ccc(NC(=O)C3CCCCC3)cc2C1=O	none (no result: bIAP inh, bIAP act)
CCCSc1n[nH]c(NC(C)=O)n1	none
O=C(N/N=C/c1c(O)ccc2ccccc12)c1[nH]ncc1Br	hIAP activ 2.2 | hIAP act confirm inactive
